In ChEMBL document CHEMBL1127795, “Small-molecule immunostimulants. Synthesis and activity of 7,8-disubstituted guanosines and structurally related compounds” (1994):
pEC50: −log10 of the molar value.

Assays:
Mus musculus [1] = species on record: Mus musculus; test: Percent of maximum response was tested to augment the antibody response of B cells to sheep red blood cell challenge; assay type: functional
Summary of the method: (§1)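 CBA/CaJ spleen cells depleted of T cells with anti-T cell monoclonal antibody (1:1000, 30 min, 4 °C) then complement (37 °C, 45 min). Cultured ± 0.1% SRBC antigen in serum-containing medium with compound from zero to 10⁻³ M for 4 d. Plaque-forming cells counted in agarose with guinea pig complement. ED50 and maximal response relative to a concurrent standard.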

Mus musculus [2] = species on record: Mus musculus; test: Augment antibody response of B cells to sheep red blood cell (SRBC) challenge (adjuvanticity); assay type: functional; conditions: read-out: ED50 (the source's name); summary of the method: as §1
Mus musculus [3] = species on record: Mus musculus; test: Percent of maximum response was tested for its ability to act as B-cell mitogens (mitogenicity); assay type: functional
Summary of the method: (§2)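 CBA/CaJ mouse spleen cells (1 × 10⁵/0.2 mL) exposed to graded compound concentrations, dissolved in water or DMSO and diluted in medium, for 24 h. [³H]thymidine then added for a further 24 h; incorporation by scintillation counting. ED50 and maximal response expressed relative to a concurrently run standard (loxoribine in most cases).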

Mus musculus [4] = species on record: Mus musculus; test: Ability to act as B-cell mitogens; assay type: functional; conditions: read-out: ED50 (the source's name); summary of the method: as §2
YAC-1 [5] = test: Percent of maximum response was tested for its ability to stimulate the natural killer response in murine in vitro cell assays; assay type: functional, Mus musculus
YAC-1 [6] = test: Stimulation of natural killer (NK) response in Yac-1 cell line (mouse, lymphoma); assay type: functional; conditions: read-out: ED50 (the source's name)
YAC-1 [7] = test: Stimulation of natural killer (NK) response in Yac-1 cell line (mouse, lymphoma); Neg indicates a response lower than vehicle control; assay type: functional, cell-based

SMILES | Max response (Mus musculus [1]) | pEC50 (Mus musculus [2]) | Max response (Mus musculus [3]) | pEC50 (Mus musculus [4]) | Max response (YAC-1 [5]) | pEC50 (YAC-1 [6]) | ED50 (YAC-1 [7])
Nc1nc(O)c2c(n1)n(C1OC(CO)[C@@H](O)[C@H]1O)c(=O)n2Cc1ccccc1 (stereo not given in full) | 110% | 5.22 | – | – | – | – | –
CCOC(=O)Cn1c(=O)n(C2OC(CO)[C@@H](O)[C@H]2O)c2nc(N)nc(O)c21 (stereo not given in full) | 86% | 4.32 | 58% | 3.20 | – | – | –
C=CCn1c(=O)n(C2OC(COC(=O)COC)[C@@H](OC(=O)COC)[C@H]2OC(=O)COC)c2nc(NC(=O)COC)nc(O)c21 (stereo not given in full) | 216% | 4.55 | 53% | 3.09 | 60% | 3.82 | –
C=CCn1c(=O)n(C2OC(CO[Si](C)(C)C(C)(C)C)[C@@H](O)[C@H]2O)c2nc(N)nc(O)c21 (stereo not given in full) | 5% | 6.00 | – | – | 6% | – | Negative
C=CCn1c(=O)n(C2OC(CO[Si](c3ccccc3)(c3ccccc3)C(C)(C)C)[C@@H](O)[C@H]2O)c2nc(N)nc(O)c21 (stereo not given in full) | 33% | 4.74 | – | – | 15% | – | Negative
Cn1c(=O)n(C2OC(CO)[C@@H](O)[C@H]2O)c2nc(N)nc(O)c21 (stereo not given in full) | 99% | 5.00 | 100% | 3.92 | 72% | 4.25 | –
N#Cc1ccc(Cn2c(=O)n(C3OC(CO)[C@@H](O)[C@H]3O)c3nc(N)nc(O)c32)cc1 (stereo not given in full) | 50% | 4.82 | – | – | 0% | – | Negative
C=CCn1c(=S)n(C2OC(CO)[C@@H](O)C(O)[C@H]2O)c2nc(N)nc(O)c21 (stereo not given in full) | 5% | 6.00 | – | – | 3% | – | Negative
N#Cc1cccc(Cn2c(=O)n(C3OC(CO)[C@@H](O)[C@H]3O)c3nc(N)nc(O)c32)c1 (stereo not given in full) | 16% | 5.52 | – | – | 11% | – | Negative
C=CCn1c(=O)n(C2CN(C(c3ccccc3)c3ccccc3)CC(CO)O2)c2nc(N)nc(O)c21 (stereo not given) | – | – | – | – | 46% | 4.92 | –
COc1ccc(CCNCC(O)Cn2c(=O)n(C3OC(CO)[C@@H](O)[C@H]3O)c3nc(N)nc(O)c32)cc1OC (stereo not given in full) | 3% | – | – | – | – | – | –
C=CCn1c(=S)n([C@@H]2O[C@H](CO)[C@H]3OC(C)(C)O[C@H]32)c2nc(N)nc(O)c21 | 89% | 4.26 | 9% | 4.35 | 30% | 4.40 | –
C=CCn1/c(=N\C#N)n([C@H]2OC(CO)[C@@H](O)[C@H]2O)c2nc(N)nc(O)c21 (stereo not given in full) | 85% | 3.81 | – | – | – | – | –
C=CCn1c(=O)n([C@@H]2O[C@H](CO)[C@H]3OC(C)(CCC(=O)O)O[C@H]32)c2nc(N)nc(O)c21 (stereo not given in full) | – | – | – | – | 0% | – | Negative
C=CCn1c(=S)n(C2OC(COC(C)=O)[C@@H](OC(C)=O)[C@H]2OC(C)=O)c2nc(NC(C)=O)nc(O)c21 (stereo not given in full) | 60% | 5.15 | 134% | 3.53 | 77% | 5.30 | –
Cn1c(=O)n([C@@H]2O[C@H](CO)[C@H]3OC(C)(C)O[C@H]32)c2nc(N)nc(O)c21 | 193% | 3.77 | 17% | – | – | – | –
C=CCn1c(=O)n(Cc2ccccc2)c2nc(N)nc(O)c21 | 25% | 5.30 | – | – | – | – | –
C=CCn1c(=S)n(C2OC(CO)[C@@H](O)[C@H]2O)c2nc(N)nc(O)c21 (stereo not given in full) | 100% | 6.00 | 151% | 4.70 | – | – | –
CCCCn1c(=O)n(C2OC(CO)[C@@H](O)[C@H]2O)c2nc(N)nc(O)c21 (stereo not given in full) | 86% | 4.96 | 70% | 4.00 | – | – | –
Cn1c(=O)n(C2OC(CI)[C@@H](O)[C@H]2O)c2nc(N)nc(O)c21 (stereo not given in full) | 32% | – | 4% | 4.28 | – | – | –
C=CCn1c(=O)n([C@@H]2O[C@H](CO)[C@H]3OC(CCC)(CCC)O[C@H]32)c2nc(N)nc(O)c21 | 123% | 5.40 | 38% | – | 56% | 4.96 | –
C=CCn1c(=O)n(C2OC(COC(=O)CCC)[C@@H](OC(=O)CCC)[C@H]2OC(=O)CCC)c2nc(NC(=O)CCC)nc(O)c21 (stereo not given in full) | 109% | 4.28 | – | – | 12% | – | Negative
C=CCn1c(=O)n(CCCC)c2nc(N)nc(O)c21 | 77% | 5.70 | 36% | 4.96 | 21% | 5.40 | –
CCn1c(=O)n(C2OC(CO)[C@@H](O)[C@H]2O)c2nc(N)nc(O)c21 (stereo not given in full) | 82% | 4.82 | 82% | – | – | – | –

SMILES | Max response (Mus musculus [1]) | pEC50 (Mus musculus [2]) | Max response (Mus musculus [3]) | pEC50 (Mus musculus [4]) | Max response (YAC-1 [5]) | pEC50 (YAC-1 [6]) | ED50 (YAC-1 [7])
C=CCn1c(=[Se])n(C2OC(CO)[C@@H](O)[C@H]2O)c2nc(N)nc(O)c21 (stereo not given in full) | 70% | 4.82 | 107% | 3.93 | – | – | –
C=CCn1c(=O)n(C2OC(CO)[C@@H](O)C2O)c2nc(N)nc(O)c21 (stereo not given in full) | 143% | 4.77 | 76% | 3.63 | 68% | 4.22 | –
C=CCn1c(=O)n(CCC(COCc2ccccc2)COCc2ccccc2)c2nc(N)nc(O)c21 | 68% | 5.15 | – | – | – | – | –
C=CCn1c(=S)n(COCCO)c2nc(N)nc(O)c21 | 9% | 4.85 | 7% | 4.89 | 28% | 4.26 | –
NC(=O)Cn1c(=O)n(C2OC(CO)[C@@H](O)[C@H]2O)c2nc(N)nc(O)c21 (stereo not given in full) | 32% | 3.72 | 72% | 3.93 | 42% | 4.05 | –
CN(C)CCCn1c(=O)n(C2OC(CO)[C@@H](O)[C@H]2O)c2nc(N)nc(O)c21 (stereo not given in full) | 83% | 3.71 | 63% | 3.09 | – | – | –
COc1ccc(Cn2c(=O)n(C3OC(CO)[C@@H](O)[C@H]3O)c3nc(N)nc(O)c32)cc1 (stereo not given in full) | 44% | 3.87 | 14% | 2.62 | – | – | –
C=CCn1c(=S)n(C2OC(COC(C)=O)[C@@H](OC(C)=O)[C@H]2OC(C)=O)c2nc(N)nc(O)c21 (stereo not given in full) | 141% | 5.30 | 96% | 4.47 | – | – | –
C=CCn1c(=O)n(CCCCCCCC)c2nc(N)nc(O)c21 | 130% | 4.43 | – | – | – | – | –
Nc1nc(O)c2nc(S)n([C@@H]3O[C@H](CO)[C@@H](O)[C@H]3O)c2n1 | 100% | 4.30 | 100% | 3.27 | – | – | –
Nc1nc(O)c2c(n1)n(C1OC(CO)[C@@H](O)[C@H]1O)c(=O)n2Cc1ccc(Cl)cc1 (stereo not given in full) | 15% | 4.85 | – | – | 27% | 3.74 | –
NCC(O)Cn1c(=O)n(C2OC(CO)[C@@H](O)[C@H]2O)c2nc(N)nc(O)c21 (stereo not given in full) | 110% | 4.55 | – | – | – | – | –
Nc1nc(O)c2c(n1)n(C1OC(CO)[C@@H](O)[C@H]1O)c(=O)n2CC(O)CSc1ccccc1 (stereo not given in full) | 12% | 3.85 | – | – | – | – | –
Nc1nc(O)c2c(n1)n(C1OC(CO)[C@@H](O)[C@H]1O)c(=O)n2CCCl (stereo not given in full) | 101% | 5.40 | – | – | 83% | 4.72 | –
[N-]=[N+]=NCC(O)Cn1c(=O)n(C2OC(CO)[C@@H](O)[C@H]2O)c2nc(N)nc(O)c21 (stereo not given in full) | 91% | 4.41 | – | – | – | – | –
Nc1nc(O)c2c(n1)n(C1OC(CO)[C@@H](O)[C@H]1O)c(=O)n2CC(O)CN1CCN(c2ccc(F)cc2)CC1 (stereo not given in full) | 16% | – | – | – | – | – | –
Nc1nc(O)c2c(n1)n(C1OC(CO)[C@@H](O)[C@H]1O)c(=O)n2CC(O)CO (stereo not given in full) | 136% | 4.35 | – | – | – | – | –
CCCn1c(=O)n(C2CCC(CO)O2)c2nc(N)nc(O)c21 (stereo not given) | 118% | 5.22 | 84% | 4.28 | 102% | 4.85 | –
CC1(C)O[C@@H]2[C@H](O1)[C@@H](CO)O[C@H]2n1c(=O)n(C/C=C/c2ccccc2)c2c(O)nc(N)nc21 | 16% | – | 10% | – | – | – | –
Nc1nc(O)c2c(n1)n(C1OC(CO)[C@@H](O)[C@H]1O)c(=O)n2C/C=C/c1ccccc1 (stereo not given in full) | 73% | 3.99 | 5% | 2.35 | – | – | –
C=CCn1c(=O)n([C@@H]2O[C@H](CO)[C@H]3OC(=O)O[C@H]32)c2nc(N)nc(O)c21 | 50% | 5.52 | 97% | 4.33 | 90% | 4.70 | –
CCCCCCn1c(=O)n(C2OC(CO)[C@@H](O)[C@H]2O)c2nc(N)nc(O)c21 (stereo not given in full) | – | – | 11% | 3.22 | – | – | –
C=CCn1c(=S)n(C2OC(COC(C)=O)[C@H]3OC(C)(C)O[C@@H]23)c2nc(N)nc(O)c21 (stereo not given in full) | 141% | 4.30 | 20% | 4.30 | 30% | 4.52 | –
C=CCSc1nc2c(O)nc(N)nc2n1C1OC(CO)[C@@H](O)[C@H]1O (stereo not given in full) | 107% | 3.97 | 57% | 3.31 | – | – | –
